The viability is a read-out of living cells in per cent, often relative to untreated cells. For orientation: inhibition means the relative decrease from the control value, in per cent.

Activity calls are given as the source filed them. Cut-off read from the data, not from the text of the source, unless noted: active = inhibition above about 31%; inactive = the rest.

A short description of test [1]: HUVEC growth inhibition – cell-based, human, primary screen (AID 575;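 active = viability at or below 30% in both replicate assays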;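 note: 100% = median of untreated cell wells with 0.1% DMSO on each plate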). Particulars: HUVEC proliferation, CellTiter-Glo luminescence, 72 h; at 10 µM; stronger effect = lower value. The method, boiled down:
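system = HUVEC primary cells | amount = 1250 cells/well | buffer or medium = supplemented EBM, 2% fetal bovine serum | dosing = single-point 10 µM, DMSO 0.1% final | times = 72 h compound incubation | detection = CTG luminescence | read-out = % viability relative to median vehicle-well signal on each plate | control set = vehicle and MePR control wells | format = collagen-coated 384-well format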

The nature of test [2]: H69AR cell proliferation blockers – human, duplicate replicates, primary screen (AID 580;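 active = viability at or under a set limit in both replicates, limit being median viability minus 3 SD, cut at about 48% in these data, passing the limit was not always enough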;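 note: 100% = mean luminescence of untreated wells and 0% = no signal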). Particulars: H69AR lung tumor cells viability, ATP luminescence, 72 h; at 10 µM; stronger effect = lower value.
Test [3] is described as follows: MRP1 drug-resistance reversers in H69AR cells – cell-based, doxorubicin co-treatment, pilot screen (AID 601;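 active = viability loss from added drug above about 55%, and viability with drug at most 40%, in both replicates, limit read from the data, passing the limit was not always enough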). As to conditions: CellTiter-Glo, 72 h, at 10 µM; for differential viability (reversal): stronger effect = higher value. On the technique in general: In ATP-based viability assays light output follows the ATP content of the culture.
A short description of test [4]: yeast transport mutant growth inhibition pilot in 384-well plates, post-Golgi transport modulator project (AID 636). Particulars: absorbance 615 nm, about 18 h, stronger effect = higher value.
Test [5] can be described thus: growth suppression of yeast trafficking mutant, preliminary HTS, modulators of trafficking downstream of Golgi apparatus project, 1536-format plate, OD 615 nm (AID 637; in the data active = inhibition above about 30%). Particulars: yeast transport mutant growth, absorbance 615 nm, 18 h; stronger effect = higher value.
[6] abbreviates: H69AR cells + 2 uM doxorubicin, measured here: viability with 2 uM doxorubicin, stronger effect = lower value.
Setting [7] is: H69AR cells, compound alone cytotoxicity.

Regarding `O=C(Cc1cccs1)NCc1ccc(F)cc1`, the viability in test [1] was 98% (inactive); in test [2], 99.6% (inactive); in test [3] (setting [6]), 94.4%; in test [3] (setting [7]), 99.6%. In addition, the differential viability (reversal) in test [3] (H69AR cells + 2 uM doxorubicin) was 5.21% (inactive). Besides, the values for the inhibition in test [4] and in test [5] were -3.6% (inactive) and 3.33% (inactive), respectively.
Turning to `COc1ccc(NC(=O)COc2ccccc2)c(OC)c1`, the viability in test [1] is 111% (inactive); in test [2], 104% (inactive); in test [3] (setting [6]), 81%; in test [3] (setting [7]), 104%. Further, the differential viability (reversal) in test [3] (H69AR cells + 2 uM doxorubicin) is 23.1% (inactive). Besides, the values for the inhibition in test [4] and in test [5] were -5.6% (inactive) and 0.16% (inactive), respectively.
Regarding `C=CCn1c(=O)[nH]c2cc(C(=O)N3CCN(c4ccc(C(C)=O)cc4)CC3)ccc2c1=O`, the viability in test [1] is 68.5% (inactive); in test [2] it was 92.4% (inactive); in test [3] (setting [6]), 79%; in test [3] (setting [7]), 92.4%. The differential viability (reversal) in test [3] (H69AR cells + 2 uM doxorubicin) is 13.4% (inactive). Moreover, the inhibition in test [4] was -1.97% (inactive); in test [5], -5.71% (inactive).
As to `Cc1cccc2c1nc(-c1ccccc1)n1cnnc21`, the viability in test [1] is 92.3% (inactive); in test [2], 86.7% (inactive); in test [3] (setting [6]), 95.3%; in test [3] (setting [7]), 86.7%. In test [3] (H69AR cells + 2 uM doxorubicin), the differential viability (reversal) was -8.59% (inactive). The results for the inhibition in test [4] and in test [5] were 1.2% (inactive) and -6.19% (inactive), respectively.
On to `O=C1c2ccccc2C(=O)N1CCC(=O)N1CCc2ccccc21`, for which the viability was 101% (inactive) in test [1], 87.3% (inactive) in test [2], 92.7% in test [3] (setting [6]) and 87.3% in test [3] (setting [7]). For the same molecule, the differential viability (reversal) in test [3] (H69AR cells + 2 uM doxorubicin) is -5.43% (inactive). The values for the inhibition in test [4] and in test [5] were -4.53% (inactive) and 5.08% (inactive), respectively.
For the molecule `CC1(C)CC(=O)C2=C(C1)Nc1nc(SCCN3CCOCC3)[nH]c(=O)c1C2c1cccs1` (stereo not given), the viability in test [1] is 99.6% (inactive); in test [2], 89.9% (inactive); in test [3] (setting [6]), 87.8%; in test [3] (setting [7]), 89.9%. Further, the differential viability (reversal) in test [3] (H69AR cells + 2 uM doxorubicin) was 2.1% (inactive). In addition, the inhibition in test [4] was 1.69% (inactive); in test [5], 24% (inactive).
Turning to `CC1CC(C)CN(CCCNC(=O)c2ccc3c(c2)NC(=O)C(N2CCCCC2)S3)C1` (stereo not given), the viability in test [1] was 88.6% (inactive); in test [2], 87.8% (inactive); in test [3] (setting [6]), 82.8%; in test [3] (setting [7]) it was 87.8%. The differential viability (reversal) in test [3] (H69AR cells + 2 uM doxorubicin) is 4.94% (inactive). Further, the values for the inhibition in test [4] and in test [5] were 2.4% (inactive) and -7.14% (inactive), respectively.
`O=C(CSc1nnc(-c2ccccc2)o1)N1CCN(c2ccccc2)CC1`: the viability was 89.9% (inactive) in test [1], 98.3% (inactive) in test [2], 94.8% in test [3] (setting [6]) and 98.3% in test [3] (setting [7]). Further, the differential viability (reversal) in test [3] (H69AR cells + 2 uM doxorubicin) was 3.54% (inactive). Besides, the inhibition in test [4] was -4.53% (inactive); in test [5] it was 1.75% (inactive).
As for `COc1cccc(C(c2nnnn2Cc2ccccc2)N2CCN(C(=O)c3ccco3)CC2)c1OC` (stereo not given), the viability in test [1] is 77.5% (inactive); in test [2] it was 82.3% (inactive); in test [3] (setting [6]), 91.4%; in test [3] (setting [7]) it was 82.3%. The differential viability (reversal) in test [3] (H69AR cells + 2 uM doxorubicin) is -9.06% (inactive). For the same molecule, the inhibition in test [4] was -1.84% (inactive); in test [5], -6.35% (inactive).
For the molecule `CCOC(=O)NC(=O)CSc1nnc(C)s1`, the viability is 115% (inactive) in test [1], 105% (inactive) in test [2], 96.5% in test [3] (setting [6]) and 105% in test [3] (setting [7]). In test [3] (H69AR cells + 2 uM doxorubicin), the differential viability (reversal) is 8.07% (inactive). Besides, the results for the inhibition in test [4] and in test [5] were -4.08% (inactive) and 3.65% (inactive), respectively.
As to `CC(Sc1nnc(-c2cc3ccccc3o2)n1-c1ccccc1)C(=O)O` (stereo not given), the viability was 90.9% (inactive) in test [1], 95.1% (inactive) in test [2], 93.5% in test [3] (setting [6]) and 95.1% in test [3] (setting [7]). Further, the differential viability (reversal) in test [3] (H69AR cells + 2 uM doxorubicin) is 1.61% (inactive). Also, the inhibition in test [4] is -5.84% (inactive); in test [5] it was 2.38% (inactive).
As to `Nc1nc2ccccc2n1/N=C/c1ccc(Br)cc1`, the viability in test [1] is 72.4% (inactive); in test [2], 86.8% (inactive); in test [3] (setting [6]), 82.8%; in test [3] (setting [7]) it was 86.8%. Further, in test [3] (H69AR cells + 2 uM doxorubicin), the differential viability (reversal) is 4.02% (inactive). The inhibition in test [4] was -3.95% (inactive); in test [5], 8.57% (inactive).
For the molecule `Cc1ccc2[nH]c(=O)c(CN(CCc3ccccc3)Cc3nnnn3CC3CCCO3)cc2c1` (stereo not given), the viability in test [1] is 77.1% (inactive); in test [2], 78.5% (inactive); in test [3] (setting [6]), 78.3%; in test [3] (setting [7]) it was 78.5%. Further, the differential viability (reversal) in test [3] (H69AR cells + 2 uM doxorubicin) was 0.205% (inactive). Moreover, the inhibition in test [4] is 1.45% (inactive); in test [5], -5.87% (inactive).
On to `COCc1[nH]nc2c1C(C1C=CCCC1)C(C#N)=C(N)O2` (stereo not given), for which the viability in test [1] is 68.9% (inactive); in test [2], 94.6% (inactive); in test [3] (setting [6]) it was 98.8%; in test [3] (setting [7]) it was 94.6%. In test [3] (H69AR cells + 2 uM doxorubicin), the differential viability (reversal) is -4.19% (inactive). Further, the inhibition in test [4] is -2.5% (inactive); in test [5], -1.11% (inactive).
As for `Cc1cc(C(=O)Nc2cccc(O)c2)c(C)o1`, the viability in test [1] is 87.1% (inactive); in test [2] it was 90% (inactive); in test [3] (setting [6]) it was 86.4%; in test [3] (setting [7]), 90%. In addition, in test [3] (H69AR cells + 2 uM doxorubicin), the differential viability (reversal) was 3.61% (inactive). Moreover, the inhibition in test [4] is -4.55% (inactive); in test [5], 3.17% (inactive).

(Values after PubChem BioAssay.)
